# The source made the active and inactive calls. The calls are words filed in the database; no cut-off is given here.
# Columns and labels:
# [1] = biological target: T1, Anoctamin-1 (Homo sapiens) (UniProt Q5XXA6); assay: Inhibition of human ANO1 channel expressed in HEK293 cells at 10 uM incubated for 10 mins by FLIPR assay relative to control; format: cell-based
# T1 sequence (whole entry): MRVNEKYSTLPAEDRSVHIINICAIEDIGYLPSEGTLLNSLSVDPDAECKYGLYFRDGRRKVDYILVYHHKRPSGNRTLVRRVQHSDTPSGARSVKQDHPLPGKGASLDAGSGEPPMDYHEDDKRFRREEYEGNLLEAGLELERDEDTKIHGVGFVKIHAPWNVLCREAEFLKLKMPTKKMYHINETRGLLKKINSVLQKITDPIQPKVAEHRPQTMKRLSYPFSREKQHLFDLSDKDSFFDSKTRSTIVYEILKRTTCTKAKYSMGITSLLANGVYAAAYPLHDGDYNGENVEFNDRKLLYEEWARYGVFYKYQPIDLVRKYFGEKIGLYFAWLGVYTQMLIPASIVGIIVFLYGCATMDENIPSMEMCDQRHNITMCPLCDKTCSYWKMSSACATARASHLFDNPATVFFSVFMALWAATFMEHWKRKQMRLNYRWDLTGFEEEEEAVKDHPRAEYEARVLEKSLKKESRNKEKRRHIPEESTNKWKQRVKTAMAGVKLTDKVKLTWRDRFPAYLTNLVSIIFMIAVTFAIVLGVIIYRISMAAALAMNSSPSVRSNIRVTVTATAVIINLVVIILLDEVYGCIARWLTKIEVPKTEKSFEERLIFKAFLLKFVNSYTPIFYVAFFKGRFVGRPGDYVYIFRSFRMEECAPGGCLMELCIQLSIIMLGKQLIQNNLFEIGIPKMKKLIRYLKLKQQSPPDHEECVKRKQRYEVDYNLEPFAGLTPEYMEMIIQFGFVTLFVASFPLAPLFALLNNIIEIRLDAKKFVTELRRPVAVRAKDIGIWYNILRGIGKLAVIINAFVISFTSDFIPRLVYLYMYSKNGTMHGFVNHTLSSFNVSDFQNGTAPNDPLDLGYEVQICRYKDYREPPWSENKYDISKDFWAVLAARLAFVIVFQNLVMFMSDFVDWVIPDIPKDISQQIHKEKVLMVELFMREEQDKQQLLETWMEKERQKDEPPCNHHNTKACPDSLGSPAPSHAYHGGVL
# Method in brief: (§1)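 HEK293 cells expressing human ANO1, 50,000 cells/well, plated overnight. Loaded with FLIPR Red membrane-potential dye in HEPES-buffered saline (pH 7.4) for 40-60 min at room temperature. Compound added for 10 min at room temperature, final DMSO 0.5%.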
# [2] = biological target: T2, Anoctamin-1 (Homo sapiens, UniProt Q5XXA6); assay: Inhibition of human ANO1 channel expressed in HEK293 cells incubated for 10 mins by FLIPR assay; format: cell-based; method in brief: as §1
# T2 sequence (Q5XXA6 whole entry): T1 sequence (whole entry)
# [3] = system: U-251; assay: Inhibition of anchorage-independent colony formation in human U251 cells at 10 uM incubated for 14 days by crystal violet staining based soft agar colony formation assay; format: functional, cell-based; settings: time 14.0 day
# Method in brief: (§2)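 Soft agar assay: 2.0×10^3 U251 cells in complete medium with 0.3% agar over a 0.6% bottom agar layer. Treated with compounds at 1-100 μM for 14 days, 37 °C, 5% CO2. Colonies stained with crystal violet for 24 h, whole wells photographed and colonies counted against DMSO control; n = 3.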
# [4] = system: U-251; assay: Inhibition of colony formation in human U251 cells incubated for 14 days by crystal violet dye based assay; format: functional, cell-based; settings: dose 1-10 µM, time 14.0 day
# Method in brief: (§3)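 U251 cells, 1.0×10^3 per well, treated with compound (1, 3 or 10 μM) for 2 weeks at 37 °C, 5% CO2. Colonies stained 24 h with crystal violet in methanol/formaldehyde/PBS, washed, extracted with 10% acetic acid and read at A570 nm. Compared against DMSO control.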
# [5] = system: U-251; assay: Inhibition of anchorage-independent colony formation in human U251 cells at 100 uM incubated for 14 days by crystal violet staining based soft agar colony formation assay; format: functional; settings: U-251, 336 h, time 14 day; method in brief: as §2
# [6] = system: U-251; assay: Inhibition of cell migration in human U251 cells at 10 uM incubated for 18 hrs by wound healing assay; format: functional
# Method in brief: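 U251 monolayer, 2.0×10^5 cells/well, plated overnight, then scratched and washed with PBS. Wound area imaged before and after incubation; migration ratio taken from migrated area. One-way ANOVA.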
# [7] = system: U-251; assay: Inhibition of cell invasion in human U251 cells at 10 uM incubated for 48 hrs by Boyden chamber method; format: functional
# Method in brief: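 Boyden chamber invasion: U251 cells serum-starved 24 h, then 2.5×10^5 cells seeded in 8-μm ECMatrix-coated transwells. Treated with compound at 1 or 10 μM for 48 h at 37 °C. Invasion ratio from relative fluorescence.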
# [8] = system: U-251; assay: Upregulation of E-cadherin protein expression in human U251 cells incubated for 18 hrs by Western blot analysis; format: functional, cell-based; settings: dose 1-10 µM
# Method in brief: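 U251 cells (5×10^5) treated with compounds for 18 h, lysed in NP40 buffer with protease inhibitors. 25 μg lysate run on SDS-PAGE and blotted for E-cadherin, β-actin as loading control. Primary antibodies at 1:1000 (actin 1:10000). Bands quantified by densitometry; one-way ANOVA.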
# [9] = biological target: T1, Anoctamin-1 (Homo sapiens); assay: Induction of ANO1 degradation in human U251 cells at 10 uM preincubated with compound for 6 hrs followed by treatment with proteasome inhibitor, MG132 for 18 hrs by western blot analysis; format: cell-based; settings: U-251, time 24.0 hrs
# Method in brief: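 U251 cells (5×10^5) treated with 10 μM inhibitor for 24 h. Alternatively, treated 6 h with 10 μM inhibitor, then MG132 (20 μM, a proteasome inhibitor) for a further 18 h. NP40 lysates immunoblotted for ANO1, β-actin as loading control; band densitometry.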
# [10] = system: U-87 MG; assay: Antiproliferative activity against human U87MG cells overexpressing ANO1 assessed as reduction in cell viability measured after 72 hrs by Celltiter-glo assay; format: functional, U-87MG ATCC
# Method in brief: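 5.0×10^3 cells/well seeded, overnight, then compounds added as 1:4 serial dilutions in DMSO; viability read after 72 h with CellTiter-Glo luminescence. GI50 from fitted dose-response curves; triplicate wells, SD from three independent experiments. DMEM for U251 and U138, MEM for U87MG, both with 10% FBS and pen/strep, 37 °C, 5% CO2.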
# [11] = system: U-251; assay: Inhibition of colony formation in human U251 cells at 3 uM incubated for 14 days by crystal violet dye based assay; format: functional, cell-based; settings: time 14.0 day; method in brief: as §3
# [12] = system: U-251; assay: Inhibition of anchorage-independent colony formation in human U251 cells incubated for 14 days by crystal violet staining based soft agar colony formation assay; format: functional, cell-based; settings: dose 30-100 µM, time 14.0 day; method in brief: as §2
# [13] = system: U-251; assay: Inhibition of cell migration in human U251 cells incubated for 18 hrs by wound healing assay; format: functional, cell-based; settings: dose 1-10 µM
# Method in brief: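 U251 monolayer, 2.0×10^5 cells/well, plated overnight, then scratched and washed with PBS. Incubated 18 h in complete medium with compound (1, 5 or 10 μM). Wound area imaged before and after incubation; migration ratio taken from migrated area. One-way ANOVA.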
# [14] = biological target: T1, Anoctamin-1 (Homo sapiens); assay: Inhibition of ANO1 in human U251 cells assessed as inhibition of channel current at 10 uM by patch clamp electrophysiology assay; format: cell-based; settings: U-251
# Method in brief: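 Endogenous ANO1 currents recorded by whole-cell patch clamp in U251 cells, room temperature. 1 s ramps from +80 to -80 mV, holding potential -10 mV. CsCl-based pipette with Ca-EGTA-NMDG (pH 7.3) and NaCl-based bath (pH 7.3).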
Structure (SMILES),inhibition [1] [%],IC50 [2] [nM],inhibition [3],inhibition [4],inhibition at 100 µM [5] [%],inhibition [6],inhibition [7],Activity [8],Activity [9],GI50 [10] [µM],inhibition [11],inhibition [12],inhibition [13],inhibition [14] [%],inhibition at 10 µM [6] [%],inhibition at 10 µM [7] [%]
NC(=O)c1c(NC(=S)NC(=O)c2ccc(Cl)cc2)sc2c1CCC2,72.2,2360,inactive,Dose-dependent effect,88,Active,Active,Dose-dependent effect,inactive,23.8,Active,Dose-dependent effect,Dose-dependent effect,60,–,–
CC(C)(C)C(=O)Nc1sc2c(c1C(N)=O)CCC(C(C)(C)C)C2 (stereo not drawn),86.9,3100,inactive,Dose-dependent effect,95.7,–,–,Dose-dependent effect,inactive,31.5,Active,Dose-dependent effect,Dose-dependent effect,40,90,90

# Reference: ChEMBL document CHEMBL4706565, “Anti-glioma effects of 2-aminothiophene-3-carboxamide derivatives, ANO1 channel blockers” (Eur J Med Chem, 2020)
